From PubChem
NPY Y1 blocker: blocks the human neuropeptide Y Y1 receptor. actives 1% (n = 200,000). inhibition, % at 3.6 µM. HEK293-CNG Y1 cells, membrane potential fluorescence; NPY at EC95, then isoproterenol;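 active = inhibition above the campaign mean inhibition of all tested compounds plus 3 SD, cut at about 20% in these data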;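 note: 0% = DMSO wells given NPY plus isoproterenol and 100% = isoproterenol alone without NPY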
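Material: Y1- and CNG-channel-expressing HEK293 cells / Probe or stimulus: NPY 25 nM then isoproterenol 1 µM plus Ro 20-1724 25 µM / Doses: 3.6 µM single dose, DMSO 0.4% / Schedule: compound incubation 1 h at room temperature, readout 45 min post-stimulation / Signal: membrane potential fluorescence / Benchmarks: isoproterenol-only wells as full block versus NPY-plus-isoproterenol wells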
NPY Y2 blocker: NPY-Y2 (human) receptor antagonism; P49146; NPY-Y2 expressing cells, antagonist mode; inhibition, % at 2.7 µM; actives 0.99% (n = 140,000); AID 793;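 note: 0% = vehicle with agonist challenge and 100% = reference antagonist with challenge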
NPY1 pot ag: human NPY-Y1 potentiation or agonism, primary screen. P25929. NPY-Y1 expressing cells, potentiator/agonist activation. activation, % at 3.6 µM. actives 0.37% (n = 220,000); in the data active = activation above about 33%, passing the limit was not always enough;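 note: cells stimulated with NPY at EC10 then isoproterenol at EC100; 0% = low agonist plus stimulus and 100% = saturating agonist plus stimulus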
EP2 antag: inhibitors of human EP2 prostaglandin E2 receptor. C6 glioma cells expressing human EP2, cAMP TR-FRET; cells stimulated with saturating PGE2. inhibition, % at 25 µM. actives 0.52% (n = 260,000). AID 1422. P43116;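 active = percent inhibition above 40 after rounding to a whole number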;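 note: rat C6 glioma host cells with rolipram phosphodiesterase inhibitor present; the protocol text gives 20 µM as final concentration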
Target sequence (P43116 whole entry, looked up): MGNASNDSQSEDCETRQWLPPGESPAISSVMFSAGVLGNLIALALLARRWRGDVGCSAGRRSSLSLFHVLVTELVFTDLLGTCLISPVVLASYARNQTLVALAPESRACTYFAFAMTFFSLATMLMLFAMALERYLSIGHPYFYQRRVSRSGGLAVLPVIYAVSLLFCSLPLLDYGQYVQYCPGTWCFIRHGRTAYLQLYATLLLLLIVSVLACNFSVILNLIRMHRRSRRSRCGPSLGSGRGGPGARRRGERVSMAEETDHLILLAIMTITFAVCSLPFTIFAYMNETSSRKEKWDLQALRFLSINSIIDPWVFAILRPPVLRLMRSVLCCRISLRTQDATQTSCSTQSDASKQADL
NPY2 pot ag: potentiates or activates human NPY-Y2 receptor | P49146 | cells expressing NPY-Y2, potentiator/agonist read-out | activation, % at 3.6 µM | actives 0.45% (n = 220,000); in the data active = activation above about 27%;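 note: cells stimulated with NPY near EC25 plus isoproterenol at EC100; 0% = vehicle plus submaximal agonist and 100% = vehicle plus saturating agonist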
EP2 modulator: modulators of human EP2 prostaglandin E2 receptor | induction, % at 25 µM | EP2-expressing cells, cAMP HTRF FRET, PGE2 co-stimulation | actives 0.83% (n = 260,000) | P43116 | AID 940;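 active = compounds whose cAMP rise, as percent of the full-agonist control response, exceeds 60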;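 note: rat C6 glioma line stably carrying human EP2 under a CMV promoter; the protocol text gives 20 µM as final concentration; 100% = response of wells given 1 µM PGE2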
NPY1 antag conf: confirmation of human neuropeptide Y receptor Y1 antagonists | shares compounds with NPY Y1 blocker | HEK293-CNG NPY-Y1, membrane potential fluorescence, cAMP; NPY challenge against isoproterenol-raised cAMP | inhibition, % at 3.6 µM | actives 21% (n = 1,200) | AID 1254; in the data active = inhibition above about 20%;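 note: 0% = vehicle with agonist plus stimulus and 100% = stimulus alone without agonist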
NPY-Y2 antag ct: human NPY-Y2 antagonism in NPY-Y1 counter-screen. shares compounds with NPY Y1 blocker. HEK293 NPY-Y2 CNG membrane potential fluorescence; cells given NPY, then isoproterenol. inhibition, % at 3.6 µM. actives 28% (n = 1,200);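 note: 0% = DMSO with agonist challenge and 100% = reference antagonist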
Numbers without * were called inactive; · = not tested or not shown. Most compounds without a hit are left out; they make up all but 2.8% or so of the library. Cut-off read from the data, not from the text of the source, unless noted: active = inhibition above about 17%; inactive = the rest.

SMILES	NPY Y1 blocker	NPY Y2 blocker	NPY1 pot ag	EP2 antag	NPY2 pot ag	EP2 modulator	NPY1 antag conf	NPY-Y2 antag ct
O=C(Nc1ccc(Br)cc1)/C(=C/c1ccncc1)NC(=O)c1ccccc1	·	·	·	5.5	·	-23.9	·	·
CCC1(C)Cc2ccccc2-c2[nH][nH]c(=O)c21 (stereo not drawn)	55.0*	·	-6.3	2.4	-2.7	56.8	17.6	3.5
c1ccc(CCNc2c(-c3ccccn3)nc3cnccn23)cc1	·	·	·	8.7	·	-76.4	·	·
CSc1ccc2c(c1)N(CCC1CCCCN1C)c1ccccc1S2 (stereo not drawn)	4.0	5.5	11.7	13.4	19.4	-19.1	·	·
COc1ccc(N2CCN(C(c3cccc(OC)c3OC)c3nnnn3C3CCCC3)CC2)cc1 (stereo not drawn)	23.5*	9.1	-43.5	8.3	-13.5	32.1	21.7*	8.7
CCc1ccc2[nH]c(=O)c(CN(Cc3ccc4c(c3)OCO4)Cc3nnnn3C3CCCC3)cc2c1	6.3	1.9	-30.8	7.5	8.3	53.5	·	·
CCN(CC)c1ccc(NC(=O)COC(=O)c2cccs2)cc1	20.7*	4.9	3.4	·	0.4	-12.8	-0.8	1.6
CCNc1nc(NCC)nc(SCCOC(=O)Nc2ccc(Cl)cc2Cl)n1	24.0*	12.7	-39.6	4.3	-21.2	30.1	9.7	11.8
C=CCNC(=O)c1onc(CSc2ccc(Cl)cc2)c1C(=O)O	22.1*	10.2	-8.9	12.1	-23.9	-6.2	15.5	11.5
CC(NCc1ccc(-c2ccccc2)cc1)C(O)c1ccccc1 (stereo not drawn)	20.2*	10.4	-77.8	6.2	-27.8	-32.4	18.1	29.3*
NCCSc1nnnn1-c1ccccc1	·	·	·	6.9	·	-7.5	·	·
CCOP(=O)(OCC)c1nc(-c2cccc([N+](=O)[O-])c2)oc1N1CCCCC1	-4.3	·	-6.6	8.3	-12.2	-12.7	·	·
COc1ccc(/C=N/OC(=O)Nc2ccccc2OC)cc1	21.9*	·	-17.3	3.0	-15.5	-27.1	5.7	11.9
Cc1cc(C)c(OC2(c3ccccc3)OC(=O)c3ccccc32)c(C)c1 (stereo not drawn)	30.5*	16.4	-8.2	3.7	-16.7	46.5	11.0	7.4
O=C1NC2(CCN(C(=O)Cc3n[nH]c(=O)c4ccccc34)CC2)Oc2ccccc21	·	·	·	10.5	·	-19.9	·	·
CCOc1ccc(-n2c(-c3ccccc3)c[n+]3c2CCCCC3)cc1	24.3*	14.7	-36.1	7.5	11.6	3.5	13.7	17.1*
Cc1cc2ncn(-c3ncnc4sc(C)c(C)c34)c2cc1C	5.2	4.1	-18.3	8.6	-9.5	10.7	·	·
COc1ccc(C(=O)Nc2cc3c(cc2OC)CCCC3)cc1Br	28.6*	10.2	-78.2	·	-21.4	6.5	9.1	10.2
CCN(CC)CCCN=Cc1c(O)n(Cc2ccccc2)c(=O)c2ccccc12	2.6	3.7	0.2	13.9	-11.5	-39.8	·	·
COc1ccc(C(C)(C)C)cc1S(=O)(=O)N1CCC(C(N)=O)CC1	23.1*	-1.4	-3.6	6.7	-4.3	-4.5	0.4	0.2
O=C(c1cc(COc2ccc(F)cc2Cl)on1)N1CCc2ccccc2C1	30.8*	·	-38.9	6.9	-8.5	-33.0	13.2	13.4
Cc1[nH]c(=O)c(C#N)cc1-c1ccccc1	25.9*	15.5	-42.5	14.2	-37.1	42.7	20.2*	38.4*
COc1cccc(Oc2cn[nH]c2-c2ccc(OC)cc2O)c1	-3.7	3.9	-5.3	8.6	-9.7	-10.9	·	·
COC(=O)CNC(c1ccccc1)c1cc(Br)ccc1NS(=O)(=O)c1ccccc1 (stereo not drawn)	26.7*	16.6	-31.0	22.3	-2.6	49.6	-1.3	3.5
O=C(O)c1ccc(/C=C2\SC(=S)N(Nc3ccccc3)C2=O)cc1	·	·	1.7	6.0	11.9	-21.9	·	·
OC(COc1cccc2ccccc12)CN1CCOCC1 (stereo not drawn)	·	·	·	20.6	·	-72.4	·	·
COc1cccc(C2CC(C(F)(F)F)n3ncc(C(=O)Nc4cccc(O)c4)c3N2)c1 (stereo not drawn)	·	·	·	12.3	·	-78.2	·	·
C[n+]1c2n(c3ccccc31)N=C(c1cc(C(C)(C)C)c(O)c(C(C)(C)C)c1)CS2	64.8*	·	-31.9	8.4	-28.2	0.7	48.3*	38.9*
COc1cc2c(cc1NC(=O)c1ccc(C(C)(C)C)cc1)CCCC2	31.6*	9.8	-73.5	·	-36.6	-34.5	19.6	44.8*
